Experimental data from ChEMBL document CHEMBL4673245, “Discovery of AZD9833, a Potent and Orally Bioavailable Selective Estrogen Receptor Degrader and Antagonist” (J Med Chem, 2020).

How the values were obtained:
[1] = target: T1, Estrogen receptor (Homo sapiens) (UniProt P03372); assay: Induction of ERalpha degradation in human MCF7 cells assessed as maximum degradation incubated for 18 to 24 hrs by Alexa fluor 488/Hoechst staining based immunofluorescence imaging analysis relative to fulvestrant; assay type: cell-based; conditions: time lower […], time upper […]
T1 sequence (whole entry): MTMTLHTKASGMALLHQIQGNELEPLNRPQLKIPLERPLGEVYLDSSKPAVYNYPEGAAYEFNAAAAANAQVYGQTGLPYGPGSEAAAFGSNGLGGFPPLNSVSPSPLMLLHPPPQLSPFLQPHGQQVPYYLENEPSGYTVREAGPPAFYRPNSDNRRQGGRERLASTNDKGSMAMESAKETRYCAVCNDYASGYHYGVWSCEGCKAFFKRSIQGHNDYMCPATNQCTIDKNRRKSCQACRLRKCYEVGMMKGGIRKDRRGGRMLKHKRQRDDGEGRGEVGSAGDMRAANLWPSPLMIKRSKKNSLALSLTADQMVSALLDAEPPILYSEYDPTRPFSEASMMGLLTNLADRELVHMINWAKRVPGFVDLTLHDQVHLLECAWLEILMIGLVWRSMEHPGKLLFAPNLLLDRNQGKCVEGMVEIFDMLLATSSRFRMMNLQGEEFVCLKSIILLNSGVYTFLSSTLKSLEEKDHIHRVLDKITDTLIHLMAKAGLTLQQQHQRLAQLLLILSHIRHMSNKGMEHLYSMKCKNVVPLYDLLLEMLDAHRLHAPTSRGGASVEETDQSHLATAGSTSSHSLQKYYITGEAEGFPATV

[2] = target: T1, Estrogen receptor (Homo sapiens); assay: Induction of ERalpha degradation in human MCF7 cells assessed as decrease in ER-alpha level at 0.1 uM by Western blot analysis relative to fulvestrant; assay type: cell-based; set-up: scale not given: the % may be the effect or the level left
Estrogen receptor [3] = target: T2, Estrogen receptor (Homo sapiens, UniProt P03372); assay: Displacement of fluormone ES2 green reagent from human GST-tagged ERalpha LBD (282 to 595 residues) expressed in baculovirus infected insect cells incubated for 1 hrs by TR-FRET Lanthascreen assay
T2 sequence (P03372 whole entry): T1 sequence (whole entry)

[4] = Intrinsic clearance in rat hepatocytes assessed per million cells; assay type: ADME, cell-based, Hepatocyte; conditions: read-out: CLH
Outline: (§1)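 Hepatocyte intrinsic clearance measured from DMSO stock in isolated hepatocytes diluted to 1x10⁶ cells/mL; rate expressed as µl/min/10⁶ cells.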

[5] = target: T1, Estrogen receptor (Homo sapiens); assay: Induction of ERalpha degradation in human CAMA1 cells assessed as decrease in ER-alpha level at 0.1 uM by Western blot analysis relative to fulvestrant; assay type: cell-based; set-up: scale not given: the % may be the effect or the level left; conditions: CAMA-1
Outline: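 Western blot for ERα in MCF-7 and CAMA-1 cells after treatment at 0.1 µM. ER level is expressed as % degradation relative to fulvestrant, from a single experiment (n = 1).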

[6] = Fraction unbound in human plasma by equilibrium dialysis method; assay type: ADME, cell-free
Outline: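 Fraction unbound measured from DMSO stock by equilibrium dialysis in 10% human plasma.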

Estrogen receptor [7] = target: T2, Estrogen receptor; assay: Induction of ERalpha degradation in human MCF7 cells assessed as decrease in ER-alpha level incubated for 18 to 24 hrs by Alexa fluor 488/Hoechst staining based immunofluorescence imaging analysis; assay type: cell-based
Outline: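 ER degradation in MCF-7 cells via cellular degradation assay; n ≥ 2, degradation also expressed as %Dmax relative to fulvestrant.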

[8] = Lipophilicity, log D of the compound in buffer and octanol at pH 7.4 by shake flask method; assay type: physicochemical
Outline: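 logD at pH 7.4 by shake flask, buffer/octanol volume ratio 100:1.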

[9] = Intrinsic clearance in human hepatocytes assessed per million cells; assay type: ADME, cell-based, Hepatocyte; conditions: read-out: CLH; outline: as §1

| SMILES | Emax [1] | Activity [2] | IC50 (Estrogen receptor [3]) | hepatocyte CLint [4] | Activity [5] | fraction unbound [6] | IC50 (Estrogen receptor [7]) | logD [8] | hepatocyte CLint [9] |
| --- | --- | --- | --- | --- | --- | --- | --- | --- | --- |
| C[C@@H]1Cc2c(ccc3[nH]ncc23)[C@@H](c2ccc(N(C)C3CN(CCCF)C3)cn2)N1CC(F)(F)F | 98% | 85% | 2 nM | 20 µL/min/1e6 cells | 82% | 0.15 | 0.2 nM | – | – |
| C[C@@H]1Cc2c(ccc3[nH]ncc23)[C@@H](c2ccc(NC3(C)CN(CCCF)C3)cn2)N1CC(F)(F)F | 82% | – | 7.94 nM | 35 µL/min/1e6 cells | – | – | 3.16 nM | 3.2 | – |
| COc1cc(OC2CN(CCCF)C2)ccc1[C@@H]1c2ccc3[nH]ncc3c2C[C@@H](C)N1CC1(F)CC1 | 97% | 90% | 7.94 nM | 16 µL/min/1e6 cells | 90% | 0.11 | – | – | – |
| C[C@@H]1Cc2c(ccc3[nH]ncc23)[C@@H](c2ccc(OCCN3CC(CF)C3)cn2)N1CC1(F)CC1 | 98% | 75% | 1.26 nM | 38 µL/min/1e6 cells | 87% | 0.34 | 0.398 nM | – | 8 µL/min/1e6 cells |
| C[C@@H]1Cc2c(ccc3[nH]ncc23)[C@@H](c2ccc(O[C@H]3CCN(CCCF)C3)cn2)N1CC(F)(F)F | 98% | – | 2 nM | 44 µL/min/1e6 cells | – | 0.15 | 0.398 nM | 3.2 | – |
| C[C@@H]1Cc2c(ccc3[nH]ncc23)[C@@H](c2ccc(NCCNCCCF)cn2)N1CC1(F)CC1 | 93% | – | 10 nM | 22 µL/min/1e6 cells | – | – | 1 nM | 2 | – |
| C[C@@H]1Cc2c(ccc3[nH]ncc23)[C@@H](c2ccc(NC3CN(CCCF)C3)cn2)N1CC(C)(F)F | – | – | – | 49 µL/min/1e6 cells | – | 0.24 | – | – | – |
| C[C@@H]1Cc2c(ccc3[nH]ncc23)[C@@H](c2ccc(NC3CN(CCCF)C3)cn2)N1CC(F)(F)CO | 99% | 104% | 6.31 nM | 16 µL/min/1e6 cells | 105% | 0.64 | 0.501 nM | – | – |
| C[C@@H]1Cc2c(ccc3[nH]ncc23)[C@@H](c2ccc(NC3CN(CCCF)C3)cn2)N1CC(C)(C)F | 96% | – | – | 26 µL/min/1e6 cells | – | 0.1 | – | – | – |
| CC(C)CN1[C@H](c2ccc(OCCN3CC(CF)C3)cn2)c2ccc3[nH]ncc3c2C[C@H]1C | 99% | – | 10 nM | 41 µL/min/1e6 cells | – | 0.19 | 0.398 nM | 3.2 | 8 µL/min/1e6 cells |
| C[C@@H]1Cc2c(ccc3[nH]ncc23)[C@@H](c2ccc(NC3CN(CCCF)C3)cn2)N1CC(F)F | 99% | – | 3.98 nM | 22 µL/min/1e6 cells | – | 0.4 | 0.316 nM | 2.4 | – |
| CC(C)CN1[C@H](c2c(F)cc(OCCN3CC(CF)C3)cc2F)c2ccc3[nH]ncc3c2C[C@H]1C | 99% | – | 0.794 nM | 74 µL/min/1e6 cells | – | 0.004 | 0.2 nM | 4.6 | 9 µL/min/1e6 cells |
| COc1cc(NC2CN(CCCF)C2)ccc1[C@@H]1c2ccc3[nH]ncc3c2C[C@@H](C)N1CC(F)F | 99% | 99% | 2 nM | 14 µL/min/1e6 cells | 100% | 0.12 | 0.1 nM | 3.2 | – |
| C[C@@H]1Cc2c(ccc3[nH]ncc23)[C@@H](c2ccc(NCCNCCCF)cn2)N1CC(F)(F)F | 94% | – | 5.01 nM | 22 µL/min/1e6 cells | – | 0.16 | 0.631 nM | 2.7 | – |
| C[C@@H]1Cc2c(ccc3[nH]ncc23)[C@@H](c2c(F)cc(OCCN3CC(CF)C3)cc2F)N1CC(C)(C)F | – | 84% | 1 nM | 88 µL/min/1e6 cells | 66% | 0.008 | 0.126 nM | 4.4 | 8 µL/min/1e6 cells |
| C[C@@H]1Cc2c(ccc3[nH]ncc23)[C@@H](c2ccc(N(C)[C@H]3CCN(CCCF)C3)cn2)N1CC(F)(F)F | 87% | – | 39.8 nM | 34 µL/min/1e6 cells | – | 0.057 | 0.794 nM | 3.5 | – |
| COc1cc(NC2CN(CCCF)C2)ccc1[C@@H]1c2ccc3[nH]ncc3c2C[C@@H](C)N1CC(C)(F)F | 98% | 80% | 2.51 nM | 15 µL/min/1e6 cells | 101% | 0.043 | 0.0398 nM | – | – |
| C[C@@H]1Cc2c(ccc3[nH]ncc23)[C@@H](c2ccc(OCCN3CC(CF)C3)cn2)N1CC(F)F | 98% | 97% | 2.51 nM | 36 µL/min/1e6 cells | 88% | 0.49 | 0.501 nM | – | 5 µL/min/1e6 cells |
| COc1cc(OCCN2CC(CF)C2)ccc1[C@@H]1c2ccc3[nH]ncc3c2C[C@@H](C)N1CC1(F)COC1 | 95% | 79% | 3.98 nM | 42 µL/min/1e6 cells | 75% | 0.25 | 0.251 nM | 2.7 | – |
| CC(C)CN1[C@H](c2ccc(OCCN3CC(CF)C3)cc2)c2ccc3[nH]ncc3c2C[C@H]1C | 99% | – | 2 nM | 66 µL/min/1e6 cells | – | 0.11 | 0.158 nM | 3.4 | 8 µL/min/1e6 cells |
| COc1cc(OCCNCCCF)ccc1[C@@H]1c2ccc3[nH]ncc3c2C[C@@H](C)N1CC1(F)CC1 | 82% | – | – | 9 µL/min/1e6 cells | – | 0.18 | – | 2.4 | – |
| CC1(C)Cc2c(ccc3[nH]ncc23)[C@@H](c2ccc(NC3CN(CCCF)C3)cn2)N1CC(F)F | 98% | – | 3.16 nM | 270 µL/min/1e6 cells | – | 0.22 | 0.794 nM | – | – |
| COc1cc(OCCN2CC(CF)C2)ccc1[C@@H]1c2ccc3[nH]ncc3c2C[C@@H](C)N1CC(C)(C)F | 95% | 69% | 3.16 nM | 28 µL/min/1e6 cells | 74% | 0.065 | – | 3.6 | 12 µL/min/1e6 cells |
| CC1(C)Cc2c(ccc3[nH]ncc23)[C@@H](c2ccc(NC3CN(CCCF)C3)cn2)N1CC(F)(F)F | 95% | – | – | 296 µL/min/1e6 cells | – | 0.14 | – | – | – |
| COc1cc(NC2CN(CCCF)C2)ccc1[C@@H]1c2ccc3[nH]ncc3c2C[C@@H](C)N1CC(F)(F)CO | 98% | – | 5.01 nM | 20 µL/min/1e6 cells | – | 0.23 | 0.2 nM | – | – |
| COc1cc(NC2CN(CCCF)C2)ccc1[C@@H]1c2ccc3[nH]ncc3c2C[C@@H](C)N1CC(C)(C)F | 96% | 86% | 6.31 nM | 8 µL/min/1e6 cells | 89% | 0.14 | 0.2 nM | – | – |
| COc1cc(OCCN2CC(CF)C2)ccc1[C@@H]1c2ccc3[nH]ncc3c2C[C@@H](C)N1CC(C)C | 98% | 94% | 7.94 nM | 9 µL/min/1e6 cells | 74% | 0.52 | – | – | 3 µL/min/1e6 cells |
| COc1cc(NC2CN(CCCF)C2)ccc1[C@@H]1c2ccc3[nH]ncc3c2C[C@@H](C)N1CC(F)(F)F | 98% | 95% | 5.01 nM | 12 µL/min/1e6 cells | 110% | 0.06 | 0.0631 nM | – | – |
| COc1cc(OCCN2CC(CF)C2)ccc1[C@@H]1c2ccc3[nH]ncc3c2C[C@@H](C)N1CC1(F)CC1 | 96% | 79% | – | 20 µL/min/1e6 cells | 88% | 0.21 | 0.126 nM | – | 7 µL/min/1e6 cells |
| C[C@@H]1Cc2c(ccc3[nH]ncc23)[C@@H](c2ccc(NC3CN(CCCF)C3)cn2)N1CC1(F)CC1 | 96% | 90% | 6.31 nM | 24 µL/min/1e6 cells | 102% | 0.26 | 0.631 nM | – | – |
